Measurements as given in ChEMBL document CHEMBL3244012, “Guanylhydrazones with potential antileukemic activity. 2. Synthesis and structure-activity relationships of analogues of 4,4'-diacetyl-N,N'-diphenylurea bis(guanylhydrazone)” (J Med Chem, 1978).

Key:
[1] = system: L1210; assay: Antitumor activity against mouse L1210 cells allografted in DBA/2J mouse assessed as survival at 30 mg/kg, ip dosed once daily on days 1 to 3 (reference value: 8.2 +/- 1.1 days); format: functional; details: route intraperitoneal
[2] = system: TA3; assay: Cytotoxicity against mouse TA3 cells assessed as growth inhibition after 3 days; format: functional; details: TA3, 72 h, read-out: ID50 (the source's name)
How it was run: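 Mouse mammary adenocarcinoma TA-3 cells grown in stationary tubes in RPMI 1640 with 10% horse serum; 50 000 cells inoculated with compound in medium, incubated upright 3 days. Growth read by protein assay; control growth six- to tenfold. Five tubes per concentration; inhibitory compounds retested at least twice. ID50 = 50% inhibitory concentration, between-test variation within ±10%.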

[3] = target: T1, DNA polymerase alpha catalytic subunit (Mus musculus) (UniProt P33609); assay: Inhibition of DNA polymerase alpha isolated from mouse L1210 cells assessed as reduction in DNA synthesis by cell-free system based assay
T1 sequence (whole entry): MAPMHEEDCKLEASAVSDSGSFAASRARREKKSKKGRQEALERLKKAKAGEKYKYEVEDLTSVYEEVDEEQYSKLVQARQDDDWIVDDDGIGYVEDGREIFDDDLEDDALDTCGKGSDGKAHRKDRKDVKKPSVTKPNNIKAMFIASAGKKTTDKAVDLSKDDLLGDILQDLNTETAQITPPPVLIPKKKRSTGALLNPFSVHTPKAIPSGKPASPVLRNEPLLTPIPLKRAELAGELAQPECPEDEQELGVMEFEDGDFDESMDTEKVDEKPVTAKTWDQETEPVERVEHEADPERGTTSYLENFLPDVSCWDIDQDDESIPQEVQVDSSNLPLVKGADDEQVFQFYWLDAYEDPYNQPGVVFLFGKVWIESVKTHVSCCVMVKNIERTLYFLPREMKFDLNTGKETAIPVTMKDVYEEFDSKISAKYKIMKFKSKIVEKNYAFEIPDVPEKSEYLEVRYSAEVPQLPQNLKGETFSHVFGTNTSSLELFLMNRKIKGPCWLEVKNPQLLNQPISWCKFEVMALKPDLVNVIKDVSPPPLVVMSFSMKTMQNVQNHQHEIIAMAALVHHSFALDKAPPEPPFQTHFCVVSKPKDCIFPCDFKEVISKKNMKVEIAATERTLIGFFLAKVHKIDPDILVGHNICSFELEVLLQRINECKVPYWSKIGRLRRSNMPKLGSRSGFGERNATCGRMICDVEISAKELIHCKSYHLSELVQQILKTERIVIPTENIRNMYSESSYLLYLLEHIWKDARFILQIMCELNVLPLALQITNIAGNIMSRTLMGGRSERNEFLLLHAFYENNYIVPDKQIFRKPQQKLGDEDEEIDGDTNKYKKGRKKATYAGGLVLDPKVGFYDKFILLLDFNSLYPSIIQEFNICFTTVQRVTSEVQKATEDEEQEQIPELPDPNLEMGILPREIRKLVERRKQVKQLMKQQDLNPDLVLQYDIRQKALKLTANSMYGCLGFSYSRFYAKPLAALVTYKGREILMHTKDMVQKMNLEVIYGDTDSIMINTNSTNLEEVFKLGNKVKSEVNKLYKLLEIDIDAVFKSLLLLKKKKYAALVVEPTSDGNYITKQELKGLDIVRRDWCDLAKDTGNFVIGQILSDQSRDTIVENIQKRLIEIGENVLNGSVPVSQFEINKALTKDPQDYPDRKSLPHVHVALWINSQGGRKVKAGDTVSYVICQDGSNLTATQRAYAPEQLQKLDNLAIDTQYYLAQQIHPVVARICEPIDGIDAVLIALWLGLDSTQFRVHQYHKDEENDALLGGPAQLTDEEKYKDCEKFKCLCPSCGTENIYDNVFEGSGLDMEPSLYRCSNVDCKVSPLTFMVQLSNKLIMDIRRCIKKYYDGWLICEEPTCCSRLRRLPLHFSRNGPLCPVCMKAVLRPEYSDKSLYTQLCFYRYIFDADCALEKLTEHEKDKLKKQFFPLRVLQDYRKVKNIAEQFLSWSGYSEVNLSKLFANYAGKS
How it was run: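 DNA polymerase α taken as a crude extract of mouse L1210 leukemia cells, assayed in a Bollum-type cell-free DNA synthesis system. Compounds added at different concentrations to the assay mixture before enzyme; initial reaction velocity measured.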

[4] = Solubility in aqueous solvents; format: physicochemical; details: buffer

| solubility [4] | Structure (SMILES) | Survival [1] [days] | IC50 [2] [µM] | inhibitory concentration [3] [µM] |
| --- | --- | --- | --- | --- |
| – | C/C(=N\NC(=N)N)c1ccc(NC(=O)Nc2ccc(/C(C)=N/NC(=N)N)cn2)cc1 | 11.3 | 7 | – |
| – | C/C(=N\NC(=N)N)c1ccc(NC(=O)Nc2ccc(/C(C)=N/NC(=N)N)cc2)cc1 | – | 6 | 60 |
| – | Br.Br.C/C(=N\NC(=N)N)c1ccc(CNC(=O)NCc2ccc(/C(C)=N/NC(=N)N)cc2)cc1 | 10.7 | 90 | – |
| – | C/C(=N\NC(=N)N)c1ccc(NC(=O)Nc2ccc(/C(C)=N/NC(=N)N)cn2)nc1 | 11 | 7 | 160 |
| – | Br.Br.C/C(=N\NC(=N)N)c1ccc(NC(=O)N(C)c2ccc(/C(C)=N/NC(=N)N)cc2)cc1 | 14.3 | 180 | 80 |
| Insoluble | C/C(=N/NC(N)=S)c1ccc(NC(=O)Nc2ccc(/C(C)=N/NC(N)=S)cc2)cc1 | – | – | – |
| – | C/C(=N\NC(=N)N)c1ccc(NC(=O)Oc2ccc(/C(C)=N/NC(=N)N)cc2)cc1 | – | 180 | 170 |
| – | Br.Br.C/C(=N/NC(=N)N)c1ccc(CNC(=O)N(Cc2ccc(/C(C)=N/NC(=N)N)cc2)N=O)cc1 | 10.5 | > 100 | 230 |
| Insoluble | C/C(=N\O)c1ccc(NC(=O)Nc2ccc(/C(C)=N/O)cc2)cc1 | – | – | – |
| – | Br.Br.C/C(=N/NC(=N)N)c1ccc(NC(=O)NCc2ccc(/C(C)=N/NC(=N)N)cc2)cc1 | 23 | 20 | 110 |
| – | C/C(=N\NC(=N)N)c1ccc(N(C)C(=O)N(C)c2ccc(/C(C)=N/NC(=N)N)cc2)cc1 | 1.7 | 100 | 310 |

| Structure (SMILES) | solubility [4] | Survival [1] [days] | IC50 [2] [µM] | inhibitory concentration [3] [µM] |
| --- | --- | --- | --- | --- |
| C/C(=N/NC(=N)N[N+](=O)[O-])c1ccc(NC(=O)Nc2ccc(/C(C)=N\NC(=N)N[N+](=O)[O-])cc2)cc1 | Insoluble | – | – | – |
